The target in assay [1] is Glutamate NMDA receptor; Grin1/Grin2c (Rattus norvegicus) (UniProt P35439+Q00961). In words: Positive allosteric modulation of recombinant rat GluN1/GluN2C receptor expressed in xenopus laevis oocyte assessed as potentiation of glutamate and glycine-induced current response at 30 uM at holding potential -40mV by two electrode voltage clamp method relative to control. An outline of the steps:
(§1)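 Two-electrode voltage clamp at -40 mV, 23°C, pH 7.4 Ba²⁺ recording solution, on Xenopus oocytes expressing rat NMDA receptors. Currents were evoked by 100 µM glutamate plus 30 µM glycine, with compound co-applied (DMSO 0.05–0.5% final). Each compound used at least 4 oocytes from at least 2 frogs.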

The target of assay [2] is Ionotropic glutamate receptor NMDA 1/2D (Rattus norvegicus, UniProt P35439+Q62645). Put plainly: Positive allosteric modulation of recombinant rat GluN1/GluN2D receptor expressed in xenopus laevis oocyte assessed as potentiation of glutamate and glycine-induced current response at holding potential -40mV by two electrode voltage clamp method. An outline of the steps: as §1
On the technique in general: Two-electrode voltage clamp is typically applied to oocytes expressing channels or transporters.

In assay [3] the target is Glutamate NMDA receptor; Grin1/Grin2c (Rattus norvegicus, UniProt P35439+Q00961). Put plainly: Positive allosteric modulation of recombinant rat GluN1/GluN2C receptor expressed in xenopus laevis oocyte assessed as potentiation of glutamate and glycine-induced current response at holding potential -40mV by two electrode voltage clamp method. A digest of the protocol: as §1

For assay [4], the target named is Ionotropic glutamate receptor NMDA 1/2D (Rattus norvegicus) (UniProt P35439+Q62645). In words: Positive allosteric modulation of recombinant rat GluN1/GluN2D receptor expressed in xenopus laevis oocyte assessed as potentiation of glutamate and glycine-induced current response at 30 uM at holding potential -40mV by two electrode voltage clamp method relative to control. An outline of the steps:
as §1

For assay [5], the target named is Glutamate NMDA receptor; Grin1/Grin2b (Rattus norvegicus, UniProt P35439+Q00960). In words: Positive allosteric modulation of recombinant rat GluN1/GluN2B receptor expressed in xenopus laevis oocyte assessed as potentiation of glutamate and glycine-induced current response at holding potential -40mV by two electrode voltage clamp method. An outline of the steps: as §1

Assay [6] concerns the target Glutamate NMDA receptor; Grin1/Grin2b (Rattus norvegicus) (UniProt P35439+Q00960). In words: Positive allosteric modulation of recombinant rat GluN1/GluN2B receptor expressed in xenopus laevis oocyte assessed as potentiation of glutamate and glycine-induced current response at 30 uM at holding potential -40mV by two electrode voltage clamp method relative to control. A digest of the protocol: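 Two-electrode voltage clamp at -40 mV, 23°C, pH 7.4 Ba²⁺ recording solution, on Xenopus oocytes expressing rat NMDA receptors. Currents were evoked by 100 µM glutamate plus 30 µM glycine, with compound co-applied (DMSO 0.05–0.5% final). […] Each compound used at least 4 oocytes from at least 2 frogs.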

With `COc1ccc(OCC2c3ccc(N4CCOCC4)cc3CCN2C(=O)c2cccc(Br)c2)cc1` (stereo unspecified), the Activity in assay [1] amounted to 279%; in assay [4], 284%; in assay [6], 152%. In addition, the maximal response (Emax) in assay [1] turned out to be 314%; in assay [4], 425%; in assay [6] it was 165%. For the same molecule, the results for the EC50 in assay [2], in assay [3] and in assay [5] were 4.3 µM, 3 µM and 4.8 µM, respectively.

Consider `CCOc1ccc(OCC2c3ccc(OC(C)C)cc3CCN2C(=S)c2cccc(F)c2)cc1` (stereo unspecified), for which the Emax in assay [1] was 170%; in assay [4], 159%; in assay [6], 184%. For the same molecule, the EC50 is 1.2 µM in assay [2], 1.4 µM in assay [3] and 0.55 µM in assay [5].

Consider `CCOc1ccc(OCC2c3ccc(OC(C)C)cc3CCN2C(=O)c2ccc(F)c(Cl)c2)cc1` (stereo unspecified), for which the values for the Activity in assay [1], in assay [4] and in assay [6] were 159%, 133% and 169%, respectively. The Emax in assay [1] is 162%; in assay [4], 137%; in assay [6], 170%. The values for the EC50 in assay [2], in assay [3] and in assay [5] were 2.2 µM, 1.3 µM and 2.2 µM, respectively.

Take `CCOc1ccc(OCC2c3ccc(OC(C)C)cc3CCN2C(=O)c2cccc(Br)c2)cc1` (stereo unspecified): the Activity in assay [1] stood at 133%; in assay [4], 98%; in assay [6], 136%. In addition, the results for the Emax in assay [1] and in assay [6] were 135% and 137%, respectively. Further, the EC50 in assay [3] was determined as 1.8 µM; in assay [5] it was 3.4 µM.

As to `CC(C)Oc1ccc(OCC2c3ccc(OC(C)C)cc3CCN2C(=O)c2cccc(Cl)c2)cc1` (stereo unspecified), the Activity was 134% in assay [1], 111% in assay [4] and 159% in assay [6]. In addition, the Emax in assay [1] worked out at 138%; in assay [6], 160%. Moreover, the values for the EC50 in assay [3] and in assay [5] were 1.7 µM and 3.8 µM, respectively.

Regarding `CCOc1ccc(OCC2c3ccc(OC(C)C)cc3CCN2C(=O)c2ccc(Cl)cc2)cc1` (stereo unspecified), the Activity was found to be 101% in assay [1], 88% in assay [4] and 112% in assay [6].

Consider `COc1ccc(OCC2c3ccc(OC(C)C)cc3CCN2C(=O)c2cccc(O)c2)cc1` (stereo unspecified), for which the Activity is 117% in assay [1], 105% in assay [4] and 98% in assay [6].

`CCOc1ccc(OCC2c3ccc(OC(C)C)cc3CCN2C(=O)c2ccccc2Cl)cc1` (stereo unspecified): the Activity stood at 93% in assay [1], 79% in assay [4] and 67% in assay [6].

Consider `CCOc1ccc(OCC2c3ccc(N4CCOCC4)cc3CCN2C(=O)c2cccc(Cl)c2)cc1` (stereo unspecified), for which the Activity in assay [1] is 133%; in assay [4], 104%; in assay [6], 127%.

Take `COc1ccc(OCC2c3ccc(OC(C)C)cc3CCN2C(=O)c2cccc(C(F)(F)F)c2)cc1` (stereo unspecified): the EC50 in assay [2] stood at 2.7 µM; in assay [3] it was 1.7 µM; in assay [5], 6.1 µM.

Consider `COc1ccc(OCC2c3ccc(OC(C)C)cc3CCN2C(=O)c2cccc(F)c2)cc1` (stereo unspecified), for which the EC50 in assay [5] stood at 36 µM.

With `CCOc1ccc(OCC2c3ccc(OC(C)C)cc3CCN2C(=O)c2cccc(-c3ccccc3)c2)cc1` (stereo unspecified), the Activity in assay [1] came out at 92%; in assay [4] it was 92%; in assay [6], 112%.

`COc1ccc(OCC2c3ccc(OC(C)C)cc3CCN2C(=O)c2ccc(OC)cc2)cc1` (stereo unspecified): the Activity in assay [1] was 138%; in assay [4], 114%; in assay [6] it was 110%.

`CCOc1ccc(OCC2c3ccc(OC(C)C)cc3CCN2C(=O)c2cccc(OC)c2)cc1` (stereo unspecified): the values for the Activity in assay [1], in assay [4] and in assay [6] were 65%, 44% and 89%, respectively.

As for `COc1ccc(OCC2c3ccc(OC(C)C)cc3CCN2C(=O)c2cccc(N)c2)cc1` (stereo unspecified), the values for the Activity in assay [1], in assay [4] and in assay [6] were 105%, 107% and 106%, respectively.

With `CCOc1ccc(OCC2c3ccc(OC(C)C)cc3CCN2C(=O)c2ccccc2F)cc1` (stereo unspecified), the Activity in assay [1] is 68%; in assay [4], 55%; in assay [6], 61%.

For the molecule `CC(C)Oc1ccc(OCC2c3ccc(OC(C)C)cc3CCN2C(=O)c2cccc(C(F)(F)F)c2)cc1` (stereo unspecified), the results for the maximal effect (Emax) in assay [1] and in assay [6] were 132% and 157%, respectively. The concentration giving a half-maximal response (EC50) in assay [3] is 0.92 µM; in assay [5], 1.5 µM.

With `CCOc1ccc(OCC2c3ccc(OCC)cc3CCN2C(=O)c2cccc(Cl)c2)cc1` (stereo unspecified), the figures for the Activity in assay [1], in assay [4] and in assay [6] were 91%, 75% and 104%, respectively.

For the molecule `COc1cccc(OCC2c3ccc(OC(C)C)cc3CCN2C(=O)c2cccc(Cl)c2)c1` (stereo unspecified), the Activity in assay [1] was 132%; in assay [4], 125%; in assay [6] it was 99%. Besides, the figures for the Emax in assay [1] and in assay [4] were 132% and 125%, respectively. Moreover, the figures for the concentration for a half-maximal effect (EC50) in assay [2] and in assay [3] were 5.4 µM and 6.2 µM, respectively.

`CCOc1ccc(OCC2c3ccc(OC(C)C)cc3CCN2C(=O)c2cccc(C)c2)cc1` (stereo unspecified): the Activity in assay [1] was found to be 67%; in assay [4], 43%; in assay [6] it was 78%.

In the case of `CCOc1ccc(OCC2c3ccc(OC(C)C)cc3CCN2C(=O)c2cccc(C(F)(F)F)c2)cc1` (stereo unspecified), the EC50 amounted to 1.3 µM in assay [3] and 2.4 µM in assay [5].

Regarding `CCOc1ccc(OCC2c3ccc(OC(C)C)cc3CCN2C(=O)c2ccc(F)cc2)cc1` (stereo unspecified), the Activity was 107% in assay [1], 90% in assay [4] and 118% in assay [6].

As for `COc1ccc(OCC2c3ccc(OCC(C)C)cc3CCN2C(=O)c2cccc(Cl)c2)cc1` (stereo unspecified), the half-maximal effective concentration (EC50) came out at 1.4 µM in assay [2], 0.9 µM in assay [3] and 1.5 µM in assay [5].

With `CCOc1ccc(OCC2c3ccc(OCC)cc3CCN2C(=O)c2cccc(F)c2)cc1` (stereo unspecified), the Activity came out at 77% in assay [1], 67% in assay [4] and 94% in assay [6].

`CCOc1ccc(OCC2c3ccc(OC(C)C)cc3CCN2C(=O)c2ccccc2)cc1` (stereo unspecified): the Activity in assay [1] turned out to be 83%; in assay [4] it was 69%; in assay [6], 88%.

Take `CCOc1ccc(OCC2c3ccc(OC(C)C)cc3CCN2C(=O)c2cccc(F)c2)cc1` (stereo unspecified): the Activity is 104% in assay [1], 91% in assay [4] and 147% in assay [6]. In addition, the EC50 in assay [5] came to 7.2 µM. Also, in assay [6], the Emax came out at 152%.

`CC(C)Oc1ccc(OCC2c3ccc(OC(C)C)cc3CCN2C(=O)c2cccc(F)c2)cc1` (stereo unspecified): the Activity in assay [1] is 133%; in assay [4], 103%; in assay [6], 179%. Besides, the Emax in assay [1] stood at 135%; in assay [6], 185%. In addition, the results for the EC50 in assay [3] and in assay [5] were 2.7 µM and 7.1 µM, respectively.

Turning to `COc1ccc(OCC2c3ccc(N(C)C)cc3CCN2C(=O)c2cccc(Cl)c2)cc1` (stereo unspecified), the Activity in assay [1] worked out at 288%; in assay [4] it was 322%; in assay [6], 127%. Further, the maximum response (Emax) in assay [1] is 315%; in assay [4], 349%. The EC50 in assay [2] was 4.4 µM; in assay [3], 4 µM.

With `COc1ccc(OCC2c3ccc(N(C)C)cc3CCN2C(=O)c2cccc(Br)c2)cc1` (stereo unspecified), the Activity in assay [1] amounted to 285%; in assay [4], 307%; in assay [6] it was 99%. The results for the maximum response (Emax) in assay [1] and in assay [4] were 293% and 327%, respectively. The EC50 was 3.8 µM in assay [2] and 2.4 µM in assay [3].

In general, Emax refers to the size of the effect at its maximum, as opposed to the concentration needed. For orientation: EC50 means the concentration at which the effect is half-maximal.

(Values after ChEMBL document CHEMBL4011622, “The Structure-Activity Relationship of a Tetrahydroisoquinoline Class of N-Methyl-d-Aspartate Receptor Modulators that Potentiates GluN2B-Containing N-Methyl-d-Aspartate Receptors” (J Med Chem, 2017).)
